Experimental data collected from several papers.
Each line is one published result; the experiments were not run side by side.
Observed: binding
PIK3CG: Phosphatidylinositol 4,5-bisphosphate 3-kinase catalytic subunit gamma isoform (PIK3CG, Homo sapiens, UniProt P48736)
CREBBP bromodomain: CREB-binding protein, bromodomain (CREBBP, Homo sapiens, UniProt Q92793)
tspO: tspO (Cereibacter sphaeroides, UniProt Q9RFC8)

C=CC(=O)N1CCC(C(=O)N(C)CC(=O)N2CCN(c3nc(-c4cnc(N)nc4C(F)F)nc(N4CCOCC4)n3)CC2)CC1
Kd (PIK3CG; competition with immobilised ligand): 9.4 nM

Cc1cc(/N=N/c2ccc(S(=O)(=O)O)cc2)ccc1O
Kd (CREBBP bromodomain; fluorescence): 76000 nM

CC1=C(/C=C/C(C)=C/C=C/C(C)=C/C=O)C(C)(C)CCC1
Kd (Cellular retinoic acid-binding protein 2 (CRABP2, Homo sapiens, UniProt P29373, L122E/R133K); fluorescence): 104 nM

C=CC1=C(C)C2=Cc3c(C=C)c(C)c4[n]3[Fe]([Cl])[n]3c(c(C)c(CCC(=O)O)c3=CC3=NC(=C4)C(C)=C3CCC(=O)O)=CC1=N2
Kd (tspO; fluorescence): 900 nM

CC(C)=CCc1c(O)ccc(C(=O)/C=C/c2ccc(O)cc2)c1O
Kd (Dihydroorotate dehydrogenase (quinone), mitochondrial (DHODH, Homo sapiens, UniProt Q02127); ITC): 1330 nM

Cc1cc2c(NC(=O)c3cccc(C(=O)O)c3)cccc2nn1
Kd (CREBBP bromodomain; competition with immobilised ligand): 1100 nM

CO[C@H]1[C@H](O)[C@@H](CO)OC(O)[C@@H]1O (stereo partly drawn)
Kd (Nucleolar RNA helicase 2 (Homo sapiens, UniProt Q9NR30); MST): 3980 nM

Cc1cc(/N=N/c2ccc(S(=O)(=O)O)cc2)cc(C)c1O
Kd (CREBBP bromodomain; fluorescence): 44000 nM

Nc1nc2c(ncn2[C@@H]2O[C@H](COP(=O)(O)OP(=O)(O)O)[C@@H](OP(=O)(O)OP(=O)(O)O)[C@H]2O)c(=O)[nH]1
Kd (gpmA (Escherichia coli, UniProt P62707); ITC): 52000 nM

C=CC1=C(C)c2cc3[nH]c(cc4nc(cc5[nH]c(cc1n2)c(C)c5CCC(=O)O)C(CCC(=O)O)=C4C)c(C)c3C=C
Kd (tspO; fluorescence): 900 nM

Cc1cc2nc3c(=O)[nH]c(=O)nc-3n(C[C@H](O)[C@H](O)[C@H](O)CO)c2cc1C
Kd (Riboflavin-binding protein (Gallus gallus, UniProt P02752); ITC): 127 nM

CCC(=O)N1CCC(C(=O)N(C)CC(=O)N2CCN(c3nc(-c4cnc(N)nc4C(F)F)nc(N4CCOCC4)n3)CC2)CC1
Kd (PIK3CG; competition with immobilised ligand): 16 nM
